Values after ≈ are worked out from the molar mass of the structure shown. Active and inactive are the calls of the source. The calls are words filed in the database; no cut-off is given here.

Data set [1] concerns Leishmania amazonensis. Briefly: Antileishmanial activity against Leishmania amazonensis IFLA/BR/67/PH8 promastigote assessed as parasite killing incubated for 24 hrs. Format: functional, organism-based. The following applies: IFLA/BR/67/PH8, 24 h. The method in brief: (§1)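 Axenic parasites (5 × 10^6/well) were exposed for 24 h to increasing concentrations of compound dissolved in DMSO. MTT (5 mg/mL) was added for 3 h and the reaction stopped with 20% SDS. Formazan was read at 600 nm against a 650 nm reference to give EC50. Leishmania grew in supplemented M199 pH 7.4 at 25 °C; T. cruzi Y epimastigotes grew in LIT with 10% FBS at 28 °C.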

For data set [2], the system named is Leishmania amazonensis. Description: Antileishmanial activity against Leishmania amazonensis IFLA/BR/67/PH8 intracellular amastigote assessed as parasite killing incubated for 24 hrs. Format: functional, organism-based. The settings on record: IFLA/BR/67/PH8, 24 h.
Data set [3] deals with Leishmania braziliensis. Description: Antileishmanial activity against Leishmania braziliensis MHOM/BR/91/H3227 promastigote assessed as parasite killing incubated for 24 hrs. Format: functional, organism-based. The following applies: MHOM/BR/91/H3227, 24 h. The method in brief: as §1
The test system of data set [4] is Leishmania braziliensis. Briefly: Antileishmanial activity against Leishmania braziliensis MHOM/BR/91/H3227 intracellular amastigote assessed as parasite killing incubated for 24 hrs. Format: functional, organism-based. The following applies: MHOM/BR/91/H3227, 24 h.
A short description of data set [5]: Cytotoxicity against mouse BMDM cells assessed as cell viability incubated for 24 hrs by MTT assay. In kind it is toxicity, cell-based. The method in brief:
(§2)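 MTT viability after 24 h exposure to increasing concentrations (DMSO solution) gave CC50. BMDM (4 × 10^5/well) were differentiated for 7 days from female BALB/c marrow in RPMI with 20% FBS and 30% L929 supernatant. L929 fibroblasts (5 × 10^4/well) were in supplemented RPMI. Both were held at 37 °C, 5% CO2. Read at 600/650 nm after 3 h MTT and SDS stop.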
In general terms: Tetrazolium assays rely on reduction of a dye to a coloured formazan, in cell work by metabolically active cells.

Data set [6] deals with Trypanosoma cruzi. Description: Antitrypanosomal activity against Trypanosoma cruzi Y epimastigote assessed as parasite killing incubated for 24 hrs. Format: functional, organism-based. The method in brief:
as §1

Data set [7] can be described thus: Cytotoxicity against mouse L929 cells assessed as cell viability measured for 24 hrs by MTT assay. In kind it is toxicity, cell-based. The method in brief: as §2
A short description of data set [8]: Selectivity index, ratio of CC50 for cytotoxicity against mouse BMDM cells assessed as cell viability to EC50 for antileishmanial activity against Leishmania amazonensis IFLA/BR/67/PH8 promastigote assessed as parasite killing. In kind it is toxicity, cell-based. The following applies: read-out: Ratio CC50/EC50. The method in brief:
(§3)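 Ratio of 24 h MTT CC50 in BALB/c BMDM to Leishmania EC50.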

Data set [9] in a line: Selectivity index, ratio of CC50 for cytotoxicity against mouse BMDM cells assessed as cell viability to EC50 for antileishmanial activity against Leishmania amazonensis IFLA/BR/67/PH8 intracellular amastigote. In kind it is toxicity, cell-based. The following applies: read-out: Ratio CC50/EC50. The method in brief: as §3
The nature of data set [10]: Selectivity index, ratio of CC50 for cytotoxicity against mouse BMDM cells assessed as cell viability to EC50 for antileishmanial activity against Leishmania braziliensis MHOM/BR/91/H3227 promastigote assessed as parasite killing. The settings on record: read-out: Ratio CC50/EC50. Format: toxicity, cell-based. The method in brief:
as §3

A short description of data set [11]: Selectivity index, ratio of CC50 for cytotoxicity against mouse BMDM cells assessed as cell viability to EC50 for antileishmanial activity against Leishmania braziliensis MHOM/BR/91/H3227 intracellular amastigote assessed as parasite killing. Format: toxicity, cell-based. The settings on record: read-out: Ratio CC50/EC50. The method in brief:
as §3

A short description of data set [12]: Selectivity index, ratio of CC50 for cytotoxicity against mouse L929 cells assessed as cell viability to EC50 for antitrypanosomal activity against Trypanosoma cruzi Y epimastigote assessed as parasite killing. Format: toxicity, cell-based. The settings on record: read-out: Ratio CC50/EC50. The method in brief: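 Ratio of 24 h MTT CC50 in L929 fibroblasts to T. cruzi Y epimastigote EC50.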

Data set [13] relates to Leishmania amazonensis. Briefly: Induction of membrane morphological changes in Leishmania amazonensis IFLA/BR/1967/PH8 promastigote upto 1.2 uM incubated for 24 hrs by optical microscopic analysis. In kind it is functional, organism-based.
The test system of data set [14] is Leishmania amazonensis. Description: Induction of membrane morphological changes in Leishmania amazonensis IFLA/BR/67/PH8 promastigote assessed as shortening of cell body at 2.4 to 9.6 uM incubated for 24 hrs by optical microscopic analysis. Format: functional, organism-based. The settings on record: dose 2.4-9.6 µM.
Data set [15] has as its system Leishmania amazonensis. Briefly: Induction of membrane morphological changes in Leishmania amazonensis IFLA/BR/67/PH8 promastigote assessed as rounding of cell body at 2.4 to 9.6 uM incubated for 24 hrs by optical microscopic analysis. In kind it is functional, organism-based. The settings on record: dose 2.4-9.6 µM.
Data set [16] deals with Leishmania amazonensis. Briefly: Induction of membrane morphological changes in Leishmania amazonensis IFLA/BR/67/PH8 promastigote assessed as aberrant nuclei 2.4 to 9.6 uM incubated for 24 hrs by optical microscopic analysis. Format: functional, organism-based. The settings on record: dose 2.4-9.6 µM.
Data set [17] has as its system Leishmania amazonensis. Briefly: Induction of membrane morphological changes in Leishmania amazonensis IFLA/BR/67/PH8 promastigote assessed as cell debris formation 2.4 to 9.6 uM incubated for 24 hrs by optical microscopic analysis. Format: functional, organism-based. The following applies: dose 2.4-9.6 µM.
The subject of data set [18] is Leishmania braziliensis. Description: Induction of membrane morphological changes in Leishmania braziliensis MHOM/BR/91/H3227 assessed as appearance of slender cell bodies at 1.2 to 9.6 uM incubated for 24 hrs by optical microscopic analysis. Format: functional, organism-based. The following applies: dose 1.2-9.6 µM.
For data set [19], the system named is Leishmania braziliensis. Briefly: Induction of membrane morphological changes in Leishmania braziliensis MHOM/BR/91/H3227 assessed as appearance of sperm-like structure at 1.2 to 9.6 uM incubated for 24 hrs by optical microscopic analysis. Format: functional, organism-based. The settings on record: dose 1.2-9.6 µM.
Data set [20] deals with Leishmania braziliensis. Briefly: Induction of membrane morphological changes in Leishmania braziliensis MHOM/BR/91/H3227 assessed as appearance of leaf-like promastigotes at 1.2 to 9.6 uM incubated for 24 hrs by optical microscopic analysis. Format: functional, organism-based. The following applies: dose 1.2-9.6 µM.
Data set [21] relates to Leishmania amazonensis. Description: Antileishmanial activity against Leishmania amazonensis IFLA/BR/67/PH8 amastigotes infected in mouse BMDM cells assessed as inhibition of parasite growth upto 1.6 uM pre-infected in cells for 24 hrs followed by compound addition and measured after 48 hrs by cell imaging analysis. In kind it is functional, organism-based. The method in brief: (§4)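 BALB/c BMDM (4 × 10^5) on coverslips were infected with stationary-phase L. amazonensis promastigotes, MOI 5, for 24 h at 34 °C, 5% CO2. After a PBS wash, cells received fresh RPMI with 0.4–1.6 μM. Incubation ran 24 h, 48 h, or 24 + 24 h with fresh medium. Cells were MeOH-fixed and stained; ≥300 cells were counted for infection rate, amastigotes/100 macrophages, and their product, relative to untreated. Two independent assays in triplicate.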

The subject of data set [22] is Leishmania amazonensis. Description: Antileishmanial activity against Leishmania amazonensis IFLA/BR/67/PH8 amastigotes infected in mouse BMDM cells assessed as reduction in infectivity index at 1.6 uM pre-infected in cells for 24 hrs followed by compound addition and measured after 48 hrs. Format: functional. On the set-up: scale not given: the % may be the effect or the level left. The method in brief:
as §4

The subject of data set [23] is Leishmania amazonensis. Briefly: Antileishmanial activity against Leishmania amazonensis IFLA/BR/67/PH8 amastigotes infected in mouse BMDM cells at 1.6 uM pre-infected in cells for 24 hrs followed by compound addition and measured after 48 hrs. Format: functional, organism-based. The method in brief: as §4
The subject of data set [24] is Leishmania braziliensis. Briefly: Antileishmanial activity against Leishmania braziliensis MHOM/BR/91/H3227 intracellular amastigotes infected in mouse BMDM cells assessed as reduction in infectivity index at 1.6 uM pre-infected in cells for 24 hrs followed by compound addition and measured after 48 hrs by cell imaging analysis. In kind it is functional. Also on record: scale not given: the % may be the effect or the level left. The method in brief:
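BMDM infected with stationary-phase L. braziliensis promastigotes, MOI 10, for 24 h at 34 °C, 5% CO2. After washing, cells were given 0.4–1.6 μM in fresh RPMI for 48 h. MeOH fixation and staining, then ≥300 host cells counted. Infectivity index (infection rate × amastigotes per 100 macrophages) expressed relative to untreated; two independent assays in triplicate.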

Data set [25] can be described thus: Cytotoxicity against mouse BMDM cells assessed as cell viability at 1.6 uM incubated for 24 hrs by MTT assay. In kind it is toxicity, cell-based.
The subject of data set [26] is Leishmania amazonensis. Description: Antileishmanial activity against Leishmania amazonensis IFLA/BR/67/PH8 amastigotes infected in female BALB/c mouse assessed as reduction in parasite burden at 5 to 10 mg/kg, ip administered for 15 days. In kind it is functional, organism-based. The settings on record: dose 5-10 mg/kg, time 15.0 day. The method in brief:
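Female BALB/c mice (35 days old) were infected at the tail base with ~1 × 10^6 stationary-phase L. amazonensis promastigotes. Treatment was 5 or 10 mg/kg/day ip in 150 μL DMSO/0.9% NaCl (1:9), daily for 15 days from week 7 to week 9; vehicle controls, 5 per group. Lesion parasite load was measured by limiting dilution in M199 with wells read after 7 days.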

In data set [27] the test system is MDA-MB-231. Description: Inhibition of cell migration in human MDA-MB-231 cells. In kind it is functional, cell-based.
For data set [28], the system named is PC-3. Briefly: Inhibition of cell migration in human PC-3 cells. In kind it is functional, cell-based.
The test system of data set [29] is Cell membrane. Briefly: Induction of cell membrane permeabilization in Leishmania amazonensis IFLA/BR/67/PH8 promastigotes incubated for 24 hrs. In kind it is subcellular. The method in brief:
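Promastigotes were incubated 24 h with 1.0 μM. Membrane permeability was measured by ethidium bromide fluorescence against untreated cells.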

Data set [30] concerns HaCaT. Briefly: Antiproliferative activity against human HaCaT cells assessed as inhibition of cell proliferation incubated for 72 hrs by MTT assay. Format: functional, cell-based.
For data set [31], the system named is Leishmania amazonensis. Description: Antileishmanial activity against Leishmania amazonensis IFLA/BR/67/PH8 amastigotes infected in female BALB/c mouse assessed as reduction in mean lesion at 5 mg/kg, topically administered for 32 days and measured after 8 to 13 week. The following applies: route topical, time 8-13 weeks.
In data set [32] the test system is Leishmania amazonensis. Description: Antileishmanial activity against Leishmania amazonensis IFLA/BR/67/PH8 amastigotes infected in female BALB/c mouse assessed as total ulcerated area by measuring delay in ulcer progression at 5 mg/kg, topically administered for 32 days and measured after 8 to 13 week. The settings on record: route topical, time 8-13 weeks.
In data set [33] the test system is Leishmania amazonensis. Briefly: Antileishmanial activity against Leishmania amazonensis assessed as reduction in parasite proliferation at 50 microg/ml incubated for 72 hrs. On the set-up: scale not given: the % may be the effect or the level left. The settings on record: dose 50 µg/ml. Format: functional.
Data set [34] concerns Leishmania amazonensis. Description: Antileishmanial activity against Leishmania amazonensis assessed as reduction in parasite proliferation incubated for 72 hrs. Format: functional, organism-based.

Take `CC(C)[C@H]1OC(=O)[C@H](Cc2ccccc2)N(C)C(=O)[C@@H](C(C)C)OC(=O)[C@H](Cc2ccccc2)N(C)C(=O)[C@@H](C(C)C)OC(=O)[C@H](Cc2ccccc2)N(C)C1=O`: the EC50 (commonly the concentration at which the effect is half-maximal) in data set [1] was determined as 1200 nM; in data set [2], 800 nM; in [3], 900 nM; in [4], 600 nM; in data set [6] it was 3400 nM. Also, the CC50 (in general, the concentration giving 50% cytotoxicity) at 24 h in [5] stood at 17800 nM; in [7], 45500 nM. For the same molecule, the selectivity ratio was found to be 14.8 in data set [8]; 22.3 in data set [9]; 19.8 in [10]; 29.7 in [11]; 13.4 in data set [12]. Also, the result in data set [13], in data set [14], in [15], in [16], in [17] and in data set [18] was Active. Also, the result in data set [19], in data set [20], in [21], in [23], in data set [26] and in data set [29] was Active. Moreover, the outcome in [32] was Active. For the same molecule, the Activity in data set [22] was 95%; in data set [24], 89%; in data set [25] it was “Non-toxic”. The inhibition result in [27] and in data set [28] was “Active” each time. Besides, in [30], the IC50 (as a rule, the concentration needed to halve the response being measured) was determined as 3900 nM. Besides, in [31], the result was inactive.

In the case of `C[C@@H]1[C@H](O)[C@@H](C)/C=C/C=C/C=C/C=C/C=C/C=C/C=C/[C@H](O[C@@H]2O[C@H](C)[C@@H](O)[C@H](N)[C@@H]2O)C[C@@H]2O[C@](O)(C[C@@H](O)C[C@@H](O)[C@H](O)CC[C@@H](O)C[C@@H](O)CC(=O)O[C@H]1C)C[C@H](O)[C@H]2C(=O)O` [AMPHOTERICIN B], the EC50 in [1] was determined as 200 nM; in data set [2] it was 200 nM; in data set [3], 200 nM; in [4] it was 200 nM; in data set [6] it was 2230 nM.

For the molecule `O=c1cc(CO)occ1O` [KOJIC ACID], in data set [33], the Activity stood at 79%. Also, in data set [34], the EC50 stood at 27.8 µg/mL (≈ 196 µM).

Values taken from ChEMBL document CHEMBL6078676, “In Vitro and In Vivo Leishmanicidal Activity of Beauvericin” (J Nat Prod, 2024).
